Measurements as given in ChEMBL document CHEMBL5325390, “1,2,4-Triazole-3-thione analogues with an arylakyl group at position 4 as metallo-β-lactamase inhibitors” (Bioorg Med Chem, 2022).
The source made the active and inactive calls. The calls are words filed in the database; no cut-off is given here.

How the values were obtained:
Beta-lactamase VIM-1 = Beta-lactamase VIM-1 (Bacteria, UniProt Q8GDC1); experiment: Binding affinity to VIM-1 (unknown origin) expressed in Escherichia coli BL21(DE3) assessed as inhibition constant by measuring rate of substrate hydrolysis by UV-Vis spectrophotometric analysis
How it was run: (§1)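 Purified MBL (1–70 nM) with 150 µM imipenem or meropenem as reporter substrate, 50 mM HEPES pH 7.5, 30 °C. Hydrolysis followed by absorbance at 300 nm without and with inhibitor (0.5 µM–1 mM). Ki from the slope of v0/vi vs [I] under a competitive model, or from Dixon plots varying inhibitor and substrate. […] Triplicate, mean ± SD.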

[1] = Binding affinity to VIM-2 (unknown origin) expressed in Escherichia coli BL21(DE3) assessed as inhibition constant by measuring rate of substrate hydrolysis by UV-Vis spectrophotometric analysis; how it was run: as §1
[2] = Binding affinity to VIM-4 (unknown origin) expressed in Escherichia coli BL21(DE3) assessed as inhibition constant by measuring rate of substrate hydrolysis by UV-Vis spectrophotometric analysis; how it was run: as §1
[3] = molecular target: Metallo-beta-lactamase type 2 (Bacteria) (UniProt C7C422); experiment: Inhibition of NDM1 (unknown origin) expressed in Escherichia coli BL21(DE3) assessed as substrate hydrolysis at 100 uM by UV-Vis spectrophotometric analysis relative to control
How it was run: (§2)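 Single-point screen at 100 or 200 µM inhibitor against purified MBL (1–70 nM) with 150 µM imipenem or meropenem reporter substrate, 50 mM HEPES pH 7.5, 30 °C. Initial hydrolysis rate read by absorbance at 300 nm and compared with the uninhibited reaction. Triplicate.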

Klebsiella pneumoniae [4] = experiment: Antimicrobial synergistic activity against blaVIM-1-producing multidrug-resistant Klebsiella pneumoniae 7023 clinical isolate assessed as meropenem MIC at 32 ug/ml by CLSI based broth microdilution method (reference value: 16 ug/ml); type: functional; conditions: dose 32 µg/ml
Klebsiella pneumoniae [5] = experiment: Antimicrobial synergistic activity against blaVIM-4-producing multidrug-resistant Klebsiella pneumoniae VA416/02 clinical isolate assessed as meropenem MIC at 32 ug/ml by CLSI based broth microdilution method (reference value: 16 ug/ml); type: functional; conditions: dose 32 µg/ml
Escherichia coli = experiment: Synergistic antimicrobial activity against blaNDM-1-producing multidrug-resistant Escherichia coli SI-004M clinical isolate assessed as meropenem MIC at 32 ug/ml by CLSI based microdilution method (reference value: 64 ug/ml); type: functional; conditions: dose 32 µg/ml
[6] = molecular target: T1, Angiotensin-converting enzyme (Oryctolagus cuniculus) (UniProt P12822); experiment: Inhibition of rabbit lung angiotensin-converting enzyme at 100 uM using Abz-Gly-Phe-(NO2)-Pro as substrate by fluorescence based microplate reader analysis relative to control; type: tissue-based
T1 sequence (whole entry): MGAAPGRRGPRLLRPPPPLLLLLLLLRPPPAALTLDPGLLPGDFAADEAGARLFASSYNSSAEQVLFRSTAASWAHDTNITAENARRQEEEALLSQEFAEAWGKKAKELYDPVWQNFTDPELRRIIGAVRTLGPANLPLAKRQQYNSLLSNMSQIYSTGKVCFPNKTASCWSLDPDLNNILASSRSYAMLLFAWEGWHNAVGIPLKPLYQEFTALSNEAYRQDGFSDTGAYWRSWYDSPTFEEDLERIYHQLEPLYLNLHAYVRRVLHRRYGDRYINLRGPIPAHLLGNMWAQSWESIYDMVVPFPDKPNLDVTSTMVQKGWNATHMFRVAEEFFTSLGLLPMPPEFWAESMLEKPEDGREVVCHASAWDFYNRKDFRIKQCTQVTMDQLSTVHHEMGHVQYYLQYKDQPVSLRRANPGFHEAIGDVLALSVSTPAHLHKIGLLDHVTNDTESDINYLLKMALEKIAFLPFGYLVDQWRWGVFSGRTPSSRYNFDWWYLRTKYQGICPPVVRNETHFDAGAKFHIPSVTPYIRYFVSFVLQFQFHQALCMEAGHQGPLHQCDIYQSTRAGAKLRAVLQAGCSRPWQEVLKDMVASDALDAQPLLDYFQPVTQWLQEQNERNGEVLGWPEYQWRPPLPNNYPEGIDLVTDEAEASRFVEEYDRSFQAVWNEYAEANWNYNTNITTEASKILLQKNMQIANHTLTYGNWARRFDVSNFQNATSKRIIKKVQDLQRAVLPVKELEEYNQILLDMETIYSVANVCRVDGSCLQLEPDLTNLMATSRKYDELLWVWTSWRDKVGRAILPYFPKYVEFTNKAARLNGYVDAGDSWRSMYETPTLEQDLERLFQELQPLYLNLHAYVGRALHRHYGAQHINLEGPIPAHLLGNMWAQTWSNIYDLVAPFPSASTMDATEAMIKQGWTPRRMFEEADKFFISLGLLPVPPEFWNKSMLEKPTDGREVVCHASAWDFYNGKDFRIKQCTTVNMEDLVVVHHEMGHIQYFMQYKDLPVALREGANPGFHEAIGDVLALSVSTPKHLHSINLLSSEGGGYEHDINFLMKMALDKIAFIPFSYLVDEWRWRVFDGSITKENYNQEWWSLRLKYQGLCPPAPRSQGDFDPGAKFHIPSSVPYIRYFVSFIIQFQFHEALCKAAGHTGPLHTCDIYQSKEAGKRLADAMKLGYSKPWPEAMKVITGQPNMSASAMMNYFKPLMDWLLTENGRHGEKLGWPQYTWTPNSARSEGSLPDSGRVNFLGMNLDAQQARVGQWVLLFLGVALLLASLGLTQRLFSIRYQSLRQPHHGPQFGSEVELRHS
How it was run: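 Rabbit lung ACE, 1.5 mU per well, in 150 mM Tris, 750 mM NaCl, pH 8.3, with Abz-Gly-Phe(NO2)-Pro substrate. Blank-corrected fluorescence of released Abz-Gly-OH (ex 316, em 413 nm) followed up to 90 min. Test compounds at 100 µM; captopril control at 100 nM. Inhibition % = 100 − (vi/v0 × 100).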

[7] = test system: metallo-β-lactamase IMP-1 (Pseudomonas aeruginosa); experiment: Inhibition of IMP1 (unknown origin) expressed in Escherichia coli BL21(DE3) assessed as substrate hydrolysis at 100 uM by UV-Vis spectrophotometric analysis relative to control
[8] = test system: metallo-β-lactamase L1 (Stenotrophomonas maltophilia); experiment: Inhibition of L1 (unknown origin) expressed in Escherichia coli BL21(DE3) assessed as substrate hydrolysis at 100 uM by UV-Vis spectrophotometric analysis relative to control
[9] = molecular target: Beta-lactamase VIM-1 (Bacteria) (UniProt Q8GDC1); experiment: Inhibition of VIM-1 (unknown origin) expressed in Escherichia coli BL21(DE3) assessed as substrate hydrolysis at 100 uM by UV-Vis spectrophotometric analysis relative to control; how it was run: as §2
[10] = test system: metallo-β-lactamase VIM-2 (Pseudomonas aeruginosa); experiment: Inhibition of VIM-2 (unknown origin) expressed in Escherichia coli BL21(DE3) assessed as substrate hydrolysis at 100 uM by UV-Vis spectrophotometric analysis relative to control
[11] = test system: metallo-β-lactamase VIM-4 (Pseudomonas aeruginosa); experiment: Inhibition of VIM-4 (unknown origin) expressed in Escherichia coli BL21(DE3) assessed as substrate hydrolysis at 100 uM by UV-Vis spectrophotometric analysis relative to control
[12] = molecular target: Metallo-beta-lactamase type 2 (Bacteria) (UniProt C7C422); experiment: Inhibition of NDM1 (unknown origin) expressed in Escherichia coli BL21(DE3) assessed as substrate hydrolysis at 200 uM by UV-Vis spectrophotometric analysis relative to control; how it was run: as §2
[13] = test system: metallo-β-lactamase IMP-1 (Pseudomonas aeruginosa); experiment: Inhibition of IMP1 (unknown origin) expressed in Escherichia coli BL21(DE3) assessed as substrate hydrolysis at 200 uM by UV-Vis spectrophotometric analysis relative to control
[14] = test system: metallo-β-lactamase VIM-2 (Pseudomonas aeruginosa); experiment: Inhibition of VIM-2 (unknown origin) expressed in Escherichia coli BL21(DE3) assessed as substrate hydrolysis at 200 uM by UV-Vis spectrophotometric analysis relative to control
[15] = test system: metallo-β-lactamase VIM-4 (Pseudomonas aeruginosa); experiment: Inhibition of VIM-4 (unknown origin) expressed in Escherichia coli BL21(DE3) assessed as substrate hydrolysis at 200 uM by UV-Vis spectrophotometric analysis relative to control
[16] = molecular target: Metallo-beta-lactamase type 2 (Bacteria, UniProt C7C422); experiment: Binding affinity to NDM1 (unknown origin) expressed in Escherichia coli BL21(DE3) assessed as inhibition constant by measuring rate of substrate hydrolysis by UV-Vis spectrophotometric analysis; conditions: read-out: Ki; how it was run: as §1
[17] = molecular target: Beta-lactamase VIM-1 (Bacteria) (UniProt Q8GDC1); experiment: Inhibition of VIM-1 (unknown origin) expressed in Escherichia coli BL21(DE3) assessed as substrate hydrolysis at 200 uM by UV-Vis spectrophotometric analysis relative to control; how it was run: as §2
[18] = Binding affinity to IMP1 (unknown origin) expressed in Escherichia coli BL21(DE3) assessed as inhibition constant by measuring rate of substrate hydrolysis by UV-Vis spectrophotometric analysis; conditions: read-out: Ki; how it was run: as §1

Chain of Metallo-beta-lactamase type 2 (Bacteria) (C7C422 whole entry): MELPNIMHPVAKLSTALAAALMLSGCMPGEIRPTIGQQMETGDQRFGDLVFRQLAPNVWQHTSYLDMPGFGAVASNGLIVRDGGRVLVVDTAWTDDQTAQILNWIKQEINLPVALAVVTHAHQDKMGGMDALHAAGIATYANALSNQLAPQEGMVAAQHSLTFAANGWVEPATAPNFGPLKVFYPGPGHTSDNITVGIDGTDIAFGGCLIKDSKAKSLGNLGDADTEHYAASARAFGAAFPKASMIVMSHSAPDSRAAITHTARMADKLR
Chain of Metallo-beta-lactamase type 2 (C7C422 whole entry): as above

inhibition [3] [%] | inhibition [7] [%] | inhibition [9] [%] | inhibition [10] [%] | inhibition [11] [%] | inhibition [12] [%] | inhibition [13] [%] | inhibition [14] [%] | inhibition [15] [%] | Ki [16] [µM] | inhibition [17] [%] | Structure (SMILES) | Ki (Beta-lactamase VIM-1) [µM] | Ki [1] [µM] | Ki [2] [µM] | MIC (Klebsiella pneumoniae [4]) [mg/L] | MIC (Klebsiella pneumoniae [5]) [mg/L] | MIC (Escherichia coli) [mg/L] | inhibition [6] | inhibition [8] [%] | Ki [18] [µM]
< 30 | < 30 | < 30 | 50 | < 30 | – | – | – | – | – | – | O=C(O)Cc1ccccc1Cn1c(-c2ccccc2)n[nH]c1=S | – | – | – | – | – | – | – | < 30 | –
< 30 | 63 | 30 | < 30 | < 30 | – | – | – | – | – | – | S=c1[nH]nc(Cc2ccccc2)n1CCCc1ccccc1 | – | – | – | – | – | – | – | 32 | –
< 30 | < 30 | 47 | < 30 | < 30 | < 50 | < 50 | < 50 | < 50 | – | – | Cc1ccccc1-c1n[nH]c(=S)n1CCc1ccc(OCc2ccccc2)cc1 | – | – | – | – | – | – | – | – | –
– | – | – | 30 | < 30 | – | – | – | < 50 | 15.4 | – | S=c1[nH]nc(-c2ccccc2)n1[C@@H]1C[C@H]1c1ccccc1 | 3.1 | – | – | – | – | – | – | – | –
< 30 | < 30 | < 30 | < 30 | < 30 | < 50 | < 50 | < 50 | < 50 | – | < 50 | S=c1[nH]nc(Cc2ccccc2)n1CCc1ccccc1 | – | – | – | – | – | – | – | – | –
< 30 | 54 | 30 | < 30 | 34 | < 50 | – | < 50 | – | – | – | O=C1OC(Cn2c(-c3ccccc3-c3ccccc3)n[nH]c2=S)c2ccccc21 (centres undefined) | – | – | – | – | – | – | – | – | –
< 30 | < 30 | 50 | – | – | < 50 | < 50 | 50 | 50 | – | – | S=c1[nH]nc(-c2ccccc2)n1CCc1c[nH]c2ccccc12 | – | – | – | – | – | – | – | – | –
< 30 | 57 | – | < 30 | < 30 | – | – | – | – | – | – | S=c1[nH]nc(Cc2ccccc2)n1Cc1ccccc1 | 23 | – | – | – | – | – | – | 40 | –
< 30 | 30 | < 30 | < 30 | < 30 | < 50 | – | < 50 | < 50 | – | < 50 | O=C1OC(Cn2c(Cc3ccc4ccccc4c3)n[nH]c2=S)c2ccccc21 (centres undefined) | – | – | – | – | – | – | – | – | –
< 30 | – | 34 | – | < 30 | < 50 | – | – | < 50 | – | – | S=c1[nH]nc(-c2ccccc2)n1CCc1ccc(OCc2ccccc2)cc1 | – | 18.9 | – | – | – | – | – | – | 5.3

Structure (SMILES) | inhibition [3] [%] | inhibition [7] [%] | inhibition [9] [%] | inhibition [10] [%] | inhibition [11] [%] | inhibition [12] [%] | inhibition [13] [%] | inhibition [14] [%] | inhibition [15] [%] | Ki [16] [µM] | inhibition [17] [%] | Ki (Beta-lactamase VIM-1) [µM] | Ki [1] [µM] | Ki [2] [µM] | MIC (Klebsiella pneumoniae [4]) [mg/L] | MIC (Klebsiella pneumoniae [5]) [mg/L] | MIC (Escherichia coli) [mg/L] | inhibition [6] | inhibition [8] [%] | Ki [18] [µM]
COc1ccc(O)c(-c2n[nH]c(=S)n2CC2OC(=O)c3ccccc32)c1 (centres undefined) | 68 | 47 | – | – | – | – | – | – | – | – | – | 1.2 | 3.3 | 0.9 | 2 | 2 | 64 | inactive | – | –
COc1ccc(O)c(-c2n[nH]c(=S)n2Cc2ccccc2)c1 | < 30 | < 30 | – | – | – | – | – | – | – | – | – | 0.59 | 4 | 1.8 | 2 | 2 | 32 | – | 40 | –
S=c1[nH]nc(-c2ccccc2)n1CCCCc1ccccc1 | 55 | < 30 | – | – | – | – | – | – | – | – | – | 1.2 | 0.23 | 0.43 | 2 | 4 | 64 | – | 50 | –
Sc1nnc(-c2ccccc2)n1Cc1ccccc1 | < 30 | – | – | – | – | – | – | – | – | – | – | 0.72 | – | 1.5 | 4 | 4 | – | inactive | – | 8
O=C(O)c1ccc(Cn2c(-c3ccccc3)n[nH]c2=S)cc1 | < 30 | < 30 | – | – | – | – | – | – | – | – | – | 3.6 | 2.7 | 1.1 | 4 | 2 | 64 | – | 45 | –
O=C(O)c1cccc(Cn2c(-c3ccccc3)n[nH]c2=S)c1 | < 30 | < 30 | – | – | – | – | – | – | – | – | – | 1.4 | 1.8 | 0.4 | 2 | 2 | 32 | inactive | – | –
